Data on three molecules can be found in ChEMBL document CHEMBL1773052, “3-Trifluoromethylquinoxaline N,N'-dioxides as anti-trypanosomatid agents. Identification of optimal anti-T. cruzi agents and mechanism of action studies” (J Med Chem, 2011).

Series [1] concerns Trypanosoma cruzi. Put plainly: Antitrypanosomal activity against Trypanosoma cruzi Tulahuen 2 epimastigotes assessed as growth inhibition at 25 uM after 5 days relative to control. It counts as functional. Particulars: Tulahuen 2, 120 h, read-out: GI. The procedure, abridged:
(§1)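 Epimastigotes grown axenically at 28 °C in BHI-tryptose + 5% FBS; a 10-day stationary culture was inoculated to 1 × 10⁶ cells/mL. Drug added from DMSO stock, final DMSO ≤0.4%, vehicle control. A600 read daily. PGI on day 5 corrects for day-0 absorbance, relative to control. […] Three independent experiments.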

Series [2] concerns Trypanosoma cruzi. Put plainly: Antitrypanosomal activity against Trypanosoma cruzi Tulahuen 2 epimastigotes assessed as growth inhibition after 5 days. The conditions noted are these: Tulahuen 2, 120 h, read-out: ID50. Format: functional. The procedure, abridged:
as §1

Series [3] relates to Trypanosoma cruzi. In words: Antitrypanosomal activity against Trypanosoma cruzi CL Brener clone epimastigotes assessed as cell death at 25 uM after 2 days by MTT assay relative to control. It counts as functional. The procedure, abridged: (§2)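 Epimastigotes of each strain taken in exponential growth in BHI-tryptose with 5% FBS, 1 mL per well. Compounds added from DMSO and kept 2 days at 28 °C. Cells washed twice and resuspended in PBS-glucose (5.5 mM), then given 0.4 mg/mL MTT for 4 h at 28 °C. Lysis in SDS-isopropanol, OD read. Triplicate wells, six growth controls. PCyt taken against control, corrected for medium-only wells.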

Series [4] deals with Trypanosoma cruzi. Put plainly: Antitrypanosomal activity against Trypanosoma cruzi CL Brener clone epimastigotes assessed as cell death after 2 days by MTT assay. It counts as functional. Particulars: 48 h, read-out: ID50 (the source's name). The procedure, abridged: (§3)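 Parasites in exponential growth, in BHI-tryptose + 5% FBS for T. cruzi or RPMI + 5% FBS for L. braziliensis, 28 °C, 24-well plates. Compounds in DMSO; miltefosine in ethanol. 2-day exposure, two PBS-glucose (5.5 mM) washes, then MTT 0.4 mg/mL for 4 h at 28 °C. SDS-isopropanol lysis, OD read. Triplicates, six growth controls.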
For orientation: Formazan colour is commonly taken as a measure of viable cells.

Series [5] concerns Trypanosoma cruzi. Put plainly: Antitrypanosomal activity against Trypanosoma cruzi Y epimastigotes assessed as cell death at 25 uM after 2 days by MTT assay relative to control. It counts as functional. The procedure, abridged: as §2
Series [6] relates to Trypanosoma cruzi. Put plainly: Antitrypanosomal activity against Trypanosoma cruzi Y epimastigotes assessed as cell death after 2 days by MTT assay. It counts as functional. The conditions noted are these: 48 h, read-out: ID50 (the source's name). The procedure, abridged: as §3
In series [7] the test system is Trypanosoma cruzi. Put plainly: Antitrypanosomal activity against Trypanosoma cruzi Colombiana epimastigotes assessed as cell death at 25 uM after 2 days by MTT assay relative to control. It counts as functional. The procedure, abridged:
as §2

Series [8] relates to Leishmania braziliensis. Put plainly: Antileishmanial activity against Leishmania braziliensis MHOM/BR/00/LTB300 promastigotes assessed as cell death after 2 days by MTT assay. It counts as functional. The conditions noted are these: MHOM/BR/00/LTB300, 48 h, read-out: ID50 (the source's name). The procedure, abridged:
as §3

The subject of series [9] is Trypanosoma cruzi. Put plainly: Antitrypanosomal activity against Trypanosoma cruzi CL Brener clone trypomastigotes in parasite infected BALB/c mouse blood assessed as parasite lysis at 250 ug/ml after 24 hrs relative to control. It counts as functional. The procedure, abridged: (§4)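 Blood from BALB/c mice 7 days post-infection, taken by cardiac puncture into 3.8% sodium citrate (7:3). Compounds dissolved in DMSO, diluted in PBS to 100 or 250 μg/mL. 10 μL mixed with 100 μL infected blood (~10⁶ parasites/mL), in triplicate. Shaken 10 min at RT, held 4 °C for 24 h. Parasites counted by microscopy; gentian violet 250 μg/mL as standard.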

Series [10] has as its system Trypanosoma cruzi. In words: Antitrypanosomal activity against Trypanosoma cruzi CL Brener clone trypomastigotes in parasite infected BALB/c mouse blood assessed as parasite lysis at 100 ug/ml after 24 hrs relative to control. It counts as functional. The procedure, abridged: as §4
A short description of series [11]: Cytotoxicity against mouse J774 cells. The conditions noted are these: read-out: ID50 (the source's name). It counts as cell-based.
Series [12] is described as follows: Selectivity index, ratio of ID50 for mouse J774 cells to ID50 for Trypanosoma cruzi Tulahuen 2 epimastigotes. Format: toxicity, cell-based. Particulars: J774 cells versus Trypanosoma cruzi Tulahuen 2 epimastigotes, read-out: Selectivity Index.
Series [13] relates to Salmonella typhimurium. Put plainly: Mutagenic activity in Salmonella Typhimurium TA98 assessed as number of revertants at 0.005 to 15 ug/plate by Ames test in absence of S9 fraction. Format: toxicity, organism-based. The conditions noted are these: salmonella enterica subsp. enterica serovar typhimurium. The procedure, abridged:
(§5)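 Direct plate incubation with S. typhimurium TA98 on minimal glucose agar. Toxicity to the strain tested first; doses run in triplicate from DMSO solutions, DMSO as negative control. Metabolic activation with 500 μL Aroclor-treated mouse liver S9. Positive controls: 4-nitro-o-phenylenediamine 20.0 μg/plate without S9; 2-aminofluorene 10.0 μg/plate with S9. Revertants counted manually; mutagenic if ≥2-fold the negative control at two consecutive doses.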

In series [14] the test system is Salmonella typhimurium. In words: Mutagenic activity in Salmonella Typhimurium TA98 assessed as number of revertants at 0.005 to 15 ug/plate by Ames test in presence of S9 fraction. Format: toxicity, organism-based. The conditions noted are these: salmonella enterica subsp. enterica serovar typhimurium. The procedure, abridged:
as §5
(In general: The Ames test detects mutagens through reverse mutation in bacteria.)

Series [15] relates to Trypanosoma cruzi. Put plainly: Inhibition of mitochondrial dehydrogenase activity in Trypanosoma cruzi Y epimastigotes at 20 uM up to 120 mins by MTT assay. The procedure, abridged:
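Y-strain epimastigotes, 10⁶ per well in 500 μL medium, treated with 20 μM compound at 28 °C, untreated wells as time-matched controls. At each time point cells counted, then MTT (50 μL of 5 mg/mL in PBS) added for 4 h. Stopped with acidic isopropanol, A570 read. Activity given as percent of untreated control.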

Series [16] relates to Trypanosoma cruzi. In words: Antitrypanosomal activity against Trypanosoma cruzi CL Brener clone infected in Swiss albino mouse assessed as increase of mouse survival days at 50 mg/kg/day, po relative to control. Format: functional.
Series [17] relates to Trypanosoma cruzi. In words: Antitrypanosomal activity against Trypanosoma cruzi CL Brener clone infected in Swiss albino mouse assessed as increase of mouse survival days at 10 mg/kg/day, po relative to control. Format: functional.
For series [18], the system named is Trypanosoma cruzi. Put plainly: Antitrypanosomal activity against Trypanosoma cruzi Y infected in Swiss albino mouse assessed as increase of mouse survival days at 10 mg/kg/day, po relative to control. It counts as functional.
Series [19] deals with Trypanosoma cruzi. Put plainly: Antitrypanosomal activity against Trypanosoma cruzi Y infected in Swiss albino mouse assessed as increase of mouse survival days at 30 mg/kg/day, po relative to control. It counts as functional.
The test system of series [20] is Trypanosoma cruzi. In words: Antitrypanosomal activity against Trypanosoma cruzi CL Brener clone infected in BALB/c mouse assessed as increase of mouse survival days at 10 mg/kg/day, po relative to control. Format: functional.
The test system of series [21] is Trypanosoma cruzi. In words: Antitrypanosomal activity against Trypanosoma cruzi Y infected in Swiss albino mouse assessed as reduction of parasitemia level at 10 to 30 mg/kg/day, po by ELISA. It counts as functional, organism-based. The procedure, abridged: (§6)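 Male BALB/c or Swiss albino mice, 30 days old, SPF, infected ip with 10³ blood trypomastigotes (CL Brener or Y). Oral dosing in PBS for 10 days. Controls: 10 mice on PBS; treated groups of 8. Tail-vein parasitemia weekly for 60 days, mortality recorded. Anti-T. cruzi antibodies measured by ELISA, run twice, at 30 and 60 or 90 days post-infection.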
(In general: An ELISA detects its analyte on a solid surface through an enzyme-linked reagent.)

Series [22] has as its system Trypanosoma cruzi. Put plainly: Antitrypanosomal activity against Trypanosoma cruzi Y infected in Swiss albino mouse assessed as reduction of microbial antibody level at 10 to 30 mg/kg/day, po by Wilconxon test. Format: functional, organism-based. The procedure, abridged:
as §6

The subject of series [23] is Trypanosoma cruzi. In words: Antitrypanosomal activity against Trypanosoma cruzi CL Brener clone infected in BALB/c mouse assessed as reduction of parasitemia level at 10 mg/kg/day, po by ELISA. It counts as functional, organism-based. The procedure, abridged:
as §6

Series [24] has as its system Trypanosoma cruzi. Put plainly: Antitrypanosomal activity against Trypanosoma cruzi CL Brener clone infected in Swiss albino mouse assessed as reduction of parasitemia level at 10 mg/kg/day, po after 55 days by ELISA. It counts as functional, organism-based. Particulars: in the assay text read “after 53 days” for “after 55 days”. The procedure, abridged:
as §6

Series [25] relates to Salmonella typhimurium. Put plainly: Mutagenic activity in Salmonella Typhimurium TA98 assessed as number of revertants at 0.2 to 15 ug/plate by Ames test in absence of S9 fraction. Format: toxicity, organism-based. The conditions noted are these: salmonella enterica subsp. enterica serovar typhimurium. The procedure, abridged: as §5
Series [26] has as its system Salmonella typhimurium. In words: Mutagenic activity in Salmonella Typhimurium TA98 assessed as number of revertants at 0.2 to 15 ug/plate by Ames test in presence of S9 fraction. It counts as toxicity, organism-based. The conditions noted are these: salmonella enterica subsp. enterica serovar typhimurium. The procedure, abridged:
as §5

Series [27] has as its system Trypanosoma cruzi. Put plainly: Antitrypanosomal activity against Trypanosoma cruzi Colombiana epimastigotes assessed as cell death after 2 days by MTT assay. The conditions noted are these: 48 h, read-out: ID50 (the source's name). Format: functional. The procedure, abridged:
as §3

Active and inactive are the calls of the source. The rule behind the calls is not given here.

Consider `O=C(c1ccccc1)c1c(C(F)(F)F)[n+]([O-])c2cc(F)c(F)cc2[n+]1[O-]`, for which the inhibition of growth at 25 µM in series [1] worked out at 100%. The IC50 amounted to 0.7 µM in series [2], 1.1 µM in series [4], 1.8 µM in series [6] and 1.3 µM in series [8]. The Activity in series [3] is reported as 96%; in series [5], 100%; in series [7], 100%; in [9], 84%; in series [10] it was 63%; in series [13], “Non-toxic”. For the same molecule, in series [14], the Activity result was “Non-toxic”. In addition, the CC50 in series [11] came to 8 µM. Further, in series [12], the selectivity ratio was 11.4. Also, in [15], the inhibition entry was “Active”. Moreover, the survival at 50 mg/kg/day in series [16] came to 100%. For the same molecule, the survival at 10 mg/kg/day in [17], in series [18] and in series [20] was 100% throughout. The survival at 30 mg/kg/day in [19] is 87.5%. The outcome in series [21], in series [22], in series [23] and in series [24] was Active.
As to `CC(=O)c1c(C)[n+]([O-])c2cc(F)c(F)cc2[n+]1[O-]`, in series [1], the inhibition of growth at 25 µM is 100%. The IC50 in [2] amounted to 0.4 µM. Also, the Activity result in series [25] and in [26] was “Toxic” each time.
In the case of `Cc1c(C(=O)c2ccccc2)[n+]([O-])c2cc(F)c(F)cc2[n+]1[O-]`, the inhibition of growth at 25 µM in series [1] came to 92%. Besides, the IC50 amounted to 4.2 µM in series [2]; 16.2 µM in series [4]; 18.3 µM in series [6]; 4.5 µM in series [27]; 20.4 µM in [8]. Also, the Activity in series [3] was found to be 92%; in series [5], 89%; in [7], 98%.
